ChEMBL document CHEMBL4145615, “Indolyl Azaspiroketal Mannich Bases Are Potent Antimycobacterial Agents with Selective Membrane Permeabilizing Effects and in Vivo Activity” (J Med Chem, 2018)
In brackets after ≈: the same amount, converted by molar mass.

Experiments:
Vero C1008 = assay: Cytotoxicity against African green monkey Vero E6 cells assessed as cell growth inhibition after 48 hrs by celltitre 96 aqueous one-based assay; conditions: Chlorocebus sabaeus, Vero C1008, 48 h
[1] = Hemolytic activity against human RBC after 1 hr; type: ADME, cell-based, Erythrocyte; conditions: red blood cells (erythrocytes)
How it was run: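 Human red blood cells were exposed to the test compound at a range of concentrations in phosphate-buffered saline for 1 h at 37°C. Hemolysis was referenced to 2% Triton X-100, taken as 100% hemolysis. The value reported is the concentration that lyses 50% of RBCs.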

[2] = Selectivity index, ratio of IC50 for African green monkey Vero E6 cells to MIC50 for Mycobacterium bovis BCG ATCC 35734; type: toxicity, Vero C1008; conditions: read-out: Selectivity Index
[3] = tested on: Mycobacterium tuberculosis; assay: Antimycobacterial activity against Mycobacterium tuberculosis H37Rv ATCC 27294 after 7 days by broth dilution method; type: functional; conditions: H37Rv ATCC 27294, 168 h

Row | Structure (SMILES) | IC50 (Vero C1008) | HC50 at 1 h [1] | further results
1 | CCCCCCCCn1cc(CN2CCC3(C=Cc4ccccc43)CC2)c2ccc(OC)cc21 | 44 µM | > 300 µM | selectivity ratio [2]: 44
2 | CCCCCCCCn1cc(CN2CCC3(CCO3)CC2)c2ccc(OC)cc21 | 31 µM | 88 µM | selectivity ratio [2]: 16
3 | CCCCCCCCn1cc(CN2CC(c3ccccc3)C2)c2ccc(OC)cc21 | 44 µM | > 300 µM | –
4 | CCCCCCCCn1ccc2cc(OCCCN3CCCCCC3)ccc21 | 34 µM | – | ΔTm (Lipid bilayer): 1 °C
5 | CCCCCCCCn1cc(CN2CCC3(CC2)SCCS3)c2ccc(OC)cc21 | > 200 µM | > 300 µM | MIC50 [3]: 0.7 µM (≈ 0.313 µg/mL); MIC90 [3]: 1.1 µM (≈ 0.491 µg/mL); ΔTm (Lipid bilayer): 4 °C; selectivity ratio [2]: > 400
6 | COc1ccc2c(CN3CCC4(CC3)OCCCO4)cn(CCCCc3ccccc3)c2c1 | 21 µM | > 300 µM | –
7 | COc1ccc2c(CN3CCC4(CC3)OCCCO4)cn(CCCOc3ccc(F)cc3)c2c1 | – | > 300 µM | –
8 | CCCCCCCCn1cc(CN2CCOC3(CCCOC3)C2)c2ccc(OC)cc21 (configuration not stated) | > 500 µM | > 300 µM | selectivity ratio [2]: > 278
9 | CCCCCCCCn1cc(CN2CCC3(CC2)OCCCO3)c2ccc(OCc3ccccc3)cc21 | 27 µM | > 300 µM | –
10 | COc1ccc2c(CN3CCC4(CC3)OCCCO4)cn(CCCOc3ccc(C)c(C)c3)c2c1 | – | > 300 µM | –
11 | CCCCCCCCn1cc(CNCC2CCC3(CCCC3)O2)c2ccc(OC)cc21 (configuration not stated) | 21 µM | – | selectivity ratio [2]: 12
12 | COc1ccc2c(CN3CCC4(CC3)OCCCO4)cn(CCCOCc3ccccc3)c2c1 | 54 µM | – | –
13 | CCCCCCCCn1cc(CN2CCCCC2)c2ccc([N+](=O)[O-])cc21 | 23 µM | – | –
14 | CCCCCCCCn1cc(CN2CCC3(CC2)OCCCO3)c2ccc(OCCC)cc21 | 29 µM | 27 µM | –
15 | COc1ccc2c(CN3CCC4(CC3)OCCCO4)cn(CCCOc3ccccc3)c2c1 | – | > 300 µM | –
16 | CCCCCCCCn1cc(CN2CCC3(CC2)OC[C@@H](C)O3)c2ccc(OC)cc21 | 37 µM | 75 µM | –
17 | CCCCCCCCn1cc(CNC2CCC3(CC2)OCCO3)c2ccc(OC)cc21 | 22 µM | 207 µM | –
18 | CCCCCCCCn1cc(CN2CCC3(CC2)OCCO3)c2ccc(OCCC)cc21 | 29 µM | 31 µM | –
19 | CCCCCCCCn1cc(CN2[C@H]3CCC[C@@H]2CCC3)c2ccc(OC)cc21 | 31 µM | 109 µM | selectivity ratio [2]: 8
20 | COc1ccc2c(CN3CCCCC3)cn(CCCc3ccccc3)c2c1 | 43 µM | – | –
21 | COc1ccc2c(CN3CCC4(CC3)OCCCO4)cn(CCCOc3ccc(C)cc3)c2c1 | – | > 300 µM | –
22 | CCCCCCCCn1cc(CN2CCC3(CC2)OCCS3)c2ccc(OC)cc21 | 64 µM | > 300 µM | MIC50 [3]: 0.6 µM (≈ 0.258 µg/mL); MIC90 [3]: 0.95 µM (≈ 0.409 µg/mL); ΔTm (Lipid bilayer): 4 °C
23 | CCCCCCCCn1cc(CN2CCC3(CC2)OCCO3)c2ccc(C#N)cc21 | 59 µM | > 300 µM | –
24 | CCCCCCCCn1cc(CN2CCC3(CC2)OCCCO3)c2ccc([N+](=O)[O-])cc21 | 28 µM | > 300 µM | –

Row | Structure (SMILES) | IC50 (Vero C1008) | HC50 at 1 h [1] | further results
25 | CCCCCCCCn1cc(CN2CCCC3(CC2)OCCS3)c2ccc(OC)cc21 (configuration not stated) | 35 µM | > 300 µM | –
26 | CCCCCCCCn1cc(CN2CCC3(CC2)OCCCO3)c2ccc(OC(C)C)cc21 | 20 µM | 29 µM | –
27 | CCCCCCCCn1cc(CN2CCC3(CCN(Cc4ccccc4)CC3)CC2)c2ccc(OC)cc21 | 14 µM | 69 µM | –
28 | CCCCCCCCn1cc(CN2CCCC3(CC2)OCCCS3)c2ccc(OC)cc21 (configuration not stated) | 34 µM | 132 µM | –
29 | CCCCCCCCn1cc(CN2CCC3(CC2)SCCCS3)c2ccc(OC)cc21 | 152 µM | > 300 µM | MIC50 [3]: 0.5 µM (≈ 0.23 µg/mL); MIC90 [3]: 0.78 µM (≈ 0.359 µg/mL)
30 | CCCCCCCCn1cc(CNCC2CC3CC3C2)c2ccc(OC)cc21 (configuration not stated) | 10 µM | 33 µM | –
31 | CCCCCCCCn1cc(CN2CCCCC2)c2ccc(C#N)cc21 | 22 µM | – | –
32 | CCCCCCCCn1cc(CN2CCCCC2)c2ccc(OC(C)C)cc21 | 26 µM | – | –
33 | CCCCCCCCn1ccc2ccc(OCCCN3CCCCCC3)cc21 | 33 µM | – | –
34 | CCCCCCCCn1cc(CN2CCC3(CC2)OC[C@H](C)O3)c2ccc(OC)cc21 | 34 µM | 51 µM | –
35 | CCCCCCCCn1cc(CN2CCC3(CC2)OCCCO3)c2cccc([N+](=O)[O-])c21 | 49 µM | > 300 µM | –
36 | COc1ccc(CCCn2cc(CN3CCC4(CC3)OCCO4)c3ccc(OC)cc32)cc1 | 31 µM | – | –
37 | CCCCCCCCn1cc(CN2CCC3(CCc4ccccc43)CC2)c2ccc(OC)cc21 | 31 µM | > 300 µM | selectivity ratio [2]: 31
38 | CCCCCCCCn1cc(CNCC2CCC3CC3C2)c2ccc(OC)cc21 (configuration not stated) | 20 µM | – | selectivity ratio [2]: 13
39 | CCCCCCCCn1cc(CN2CCC3(CC2)OCCO3)c2ccc(OCc3ccccc3)cc21 | 36 µM | > 300 µM | –
40 | CCCCCCCCn1cc(CNC2Cc3ccccc3C2)c2ccc(OC)cc21 | 24 µM | – | selectivity ratio [2]: 6
41 | COc1ccc(OCCCn2cc(CN3CCC4(CC3)OCCCO4)c3ccc(OC)cc32)cc1 | 46 µM | > 300 µM | –
42 | CCCCCCCCn1cc(CN2CCC3(CC2)OC(C)C(C)O3)c2ccc(OC)cc21 (configuration not stated) | 34 µM | 76 µM | selectivity ratio [2]: 49
43 | CCCCCCCCn1cc(CNCC2CC3CCC2C3)c2ccc(OC)cc21 (configuration not stated) | 10 µM | 19 µM | –
44 | COc1ccc2c(CN3CCC4(CC3)OCCO4)cn(CCCc3ccccc3)c2c1 | 35 µM | – | –
45 | CCCCCCCCn1cc(CN2CCC3(CC2)OCCO3)c2ccc(OC(C)C)cc21 | 41 µM | 56 µM | –
46 | CCCCCCCCn1cc(CN2CCC3(CC2)OCCO3)c2ccc([N+](=O)[O-])cc21 | 62 µM | > 300 µM | –
47 | CCCCCCCCn1cc(CN2CCC3(CC2)OCCCO3)c2ccc(C#N)cc21 | 22 µM | > 300 µM | –
